# Results published in publication PMC7115674 (Peptides, 2008).
# Entries after “also recorded” stand apart in the source; their conditions may differ. Where two headings read alike, the source gives them in different places.
# Key:
# trypsin [1] = conditions: in words; cited from earlier work
# [2] = Thermal and pH stability of antifungal activity; format: physicochemical; conditions: for thermostability: antifungal activity after thermal pretreatment
# Method in brief: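 Test peptide was pretreated at 0–100 °C for 10 min or at pH 0–3 and 10–14 for 30 min. Ions were also tested. Residual antifungal activity was then measured by the paper-disk assay on potato dextrose agar (2 μg peptide per disk, buffer control disk, 23 °C, 72 h), scoring inhibition crescents.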
# mouse splenocytes [3] = assay: Mitogenic activity; format: cell-based; conditions: data not shown; Con A positive control
# trypsin [4] = assay: Trypsin-inhibitory activity; format: biochemical
# [5] = tested on: severe acute respiratory syndrome (SARS) coronavious (CoV) protease; format: biochemical
# [6] = tested on: HIV-1 reverse transcriptase; assay: HIV-1 reverse transcriptase inhibitory activity; format: biochemical; conditions: in words
# fungal species [7] = assay: Antifungal activity, fungal species in general or not specified; format: cell-based; conditions: for antifungal activity: in words
# Helminthosporium maydis = assay: Antifungal activity, mycelial growth inhibition, Helminthosporium maydis; format: cell-based; conditions: read-out: IC50 of antifungal activity; potato dextrose agar, 23 °C, 72 h; 50% reduction in area of mycelial colony
# Method in brief: (§1)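 Four doses of test peptide were mixed separately into potato dextrose agar at 45 °C and poured into small plates. Each plate then received an equal amount of mycelia, with a buffer-only control. After 72 h at 23 °C, colony area was measured. % inhibition = reduction in colony area relative to the control. IC50 was read from the % reduction versus concentration plot at 50% reduction.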
# Valsa mali = assay: Antifungal activity, mycelial growth inhibition, Valsa mali; format: cell-based; conditions: read-out: IC50 of antifungal activity; potato dextrose agar, 23 °C, 72 h; 50% reduction in area of mycelial colony
# Method in brief: as §1
# Fusarium oxysporum [8] = assay: Antifungal activity, mycelial growth inhibition, Fusarium oxysporum; format: cell-based
# Method in brief: as §1
# [9] = tested on: a Helminthosporium species; assay: Antifungal activity, a Helminthosporium species; format: cell-based; conditions: in words
# Method in brief: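 Mycelial disk-diffusion assay on potato dextrose agar. After the colony developed, sterile paper disks (0.625 cm) were placed 1 cm from the colony rim. Each disk received test peptide (60 μg or 300 μg) in 20 mM PBS, pH 6.0, and buffer served as the control. Plates were incubated at 23 °C for 72 h and scored for crescents of inhibition around the disks.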
# [10] = tested on: Mycosphaerella arachidicola; assay: Antifungal activity, mycelial growth inhibition, Mycosphaerella arachidicola; format: cell-based
# Method in brief: as §1
# HIV-1 integrase [11] = assay: HIV-1 integrase inhibition; format: biochemical; conditions: data not shown
# tumor cells [12] = assay: Antiproliferative activity on tumor cells, line not specified; format: cell-based; conditions: in words
# Method in brief: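 MCF-7 breast cancer and HepG2 hepatoma cells were suspended in RPMI at 2 × 10^4 cells/ml, seeded and incubated for 24 h. Graded concentrations of test peptide in complete RPMI were added for 72 h. MTT (5 mg/ml stock in PBS) was added for 4 h, plates were centrifuged, formazan was dissolved in DMSO and absorbance read at 590 nm.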
# Fusarium oxysporum [13] = conditions: in words; cited from earlier work
# [14] = tested on: HIV-1 reverse transcriptase; conditions: cited from earlier work
# fungal species [15] = conditions: in words; cited from earlier work
# HIV-1 integrase [16] = conditions: cited from earlier work
# mouse splenocytes [17] = conditions: toward mouse splenocytes; cited from earlier work
# hepatoma HepG2 cell line = conditions: read-out: IC50, antiproliferative activity; cited from earlier work
# [18] = tested on: Mycosphaerella arachidicola; conditions: in words; cited from earlier work
# [19] = tested on: severe acute respiratory syndrome (SARS) coronavious (CoV) protease; conditions: cited from earlier work
# [20] = tested on: breast cancer MCF-7 cell line; conditions: read-out: IC50, antiproliferative activity; cited from earlier work
# tumor cells [21] = conditions: in words; cited from earlier work
# [22] = tested on: a Helminthosporium species; conditions: in words; cited from earlier work
# [23] = read-out: IC50 of antifungal activity, potato dextrose agar, 23 °C, 72 h, 50% reduction in area of mycelial colony
sequence,measurement,setting,value
SECLKEYGGDVGFGFCAPRIYPSFCVQRC [Brassica napus trypsin inhibitor],trypsin inhibitory activity,trypsin [1],manifest trypsin inhibitory activity
PEGPFQGPKATKPGDLAXQTWGGWXGQTPKY [kale antifungal peptide],pH stability,"[2]; antifungal activity after pH pretreatment, in words",remarkable thermostability and pH stability
same,thermostability,[2]; in words,remarkable thermostability
same,thermostability,"[2]; in words, listed as antifungal peptide",pronounced thermostability
same,acid pH range after which antifungal activity was retained,"[2]; pH, pretreatment 30 min, tested pH 0–3, paper disk assay, 2 μg peptide per disk",2–3
same,mitogenic activity,mouse splenocytes [3],devoid of mitogenic activity
same,trypsin inhibitory activity toward BAEE,"trypsin [4]; BAEE as substrate, tested up to 50 μM, detailed data not shown",lacked trypsin inhibitory activity
same,trypsin inhibitory activity toward casein,"trypsin [4]; casein as substrate, tested up to 10 μM, detailed data not shown",lacked trypsin inhibitory activity
same,trypsin inhibitory activity,"trypsin [4]; substrate not specified, in words",did not exhibit trypsin inhibitory activity
same,SARS proteinase inhibitory activity,[5],devoid of
same,HIV-1 reverse transcriptase inhibitory activity,[6],HIV-1 reverse transcriptase inhibitory activity; also recorded: potent antiproliferative and HIV-1 reverse transcriptase inhibitory activities
same,antifungal potency compared with other antifungal proteins,"fungal species [7]; compared with antifungal proteins of refs 31, 32, 40",more potent than that of the antifungal proteins
same,antifungal activity,fungal species [7],broad spectrum of antifungal activity; also recorded: exhibit antifungal activity
same,antifungal activity,fungal species [7]; listed as antifungal peptide,stable and broad-spectrum antifungal activity
same,IC50,Helminthosporium maydis,2.1 µM
same,IC50,Valsa mali,0.15 µM
same,antifungal activity toward F. oxysporum,Fusarium oxysporum [8]; in words,antifungal activity toward F. oxysporum
same,IC50,Fusarium oxysporum [8]; [23],4.3 µM
same,antifungal activity toward a Helminthosporium species,[9],"antifungal activity toward F. oxysporum, M. arachidicola and a Helminthosporium species"
same,antifungal activity toward M. arachidicola,[10]; in words,"antifungal activity toward F. oxysporum, M. arachidicola"
same,IC50,[10]; [23],2.4 µM
same,HIV-1 integrase inhibitory activity,HIV-1 integrase [11],devoid of
same,antiproliferative activity,tumor cells [12],demonstrated antiproliferative activity; also recorded: antiproliferative activity toward tumor cells; also recorded: potent antiproliferative
ALSCGTVSGNLAACAGYV [B. campestris antifungal peptide],antifungal activity toward F. oxysporum,Fusarium oxysporum [13],antifungal activity toward F. oxysporum
same,HIV-1 reverse transcriptase inhibitory activity,[14]; in words,HIV-1 reverse transcriptase inhibitory activity
same,IC50,"[14]; read-out: IC50, HIV-1 reverse transcriptase inhibitory activity",4 µM
same,antifungal activity,fungal species [15],with antifungal activity
same,HIV-1 integrase inhibitory activity,HIV-1 integrase [16],Neither kale nor B. campestris antifungal peptide demonstrated HIV-1 integrase inhibitory
same,mitogenic activity,mouse splenocytes [17],devoid of mitogenic activity toward mouse splenocytes
same,IC50,hepatoma HepG2 cell line,5.8 µM
same,antifungal activity toward M. arachidicola,[18],"antifungal activity toward F. oxysporum, M. arachidicola"
same,SARS proteinase inhibitory activity,[19],Neither kale nor B. campestris antifungal peptide demonstrated HIV-1 integrase inhibitory and SARS proteinase inhibitory activities
same,IC50,[20],1.6 µM
same,antiproliferative activity toward tumor cells,tumor cells [21],antiproliferative activity toward tumor cells
same,antifungal activity toward a Helminthosporium species,[22],"antifungal activity toward F. oxysporum, M. arachidicola and a Helminthosporium species"
